Our source for the cytotoxicity values is ChEMBL document CHEMBL4513216, “Probing the Open Global Health Chemical Diversity Library for Multistage-Active Starting Points for Next-Generation Antimalarials” (ACS Infect Dis, 2020).

Structures are written as SMILES.

This data set can be described thus: Toxicity liver stage against HepG2, at 10uM. In kind it is cell-based. Details: test concentration 10 uM, cell line HepG2-A16-CD81EGFP. The conditions noted are these: human, HepG2-A16-CD81EGFP cells; read-out: INHIBITION
The essentials: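 Uninfected HepG2-A16-CD81EGFP cells, 3 × 10^3 per well, 1536-well, plated on prespotted compound at 10 μM final, parasite-free screening media added to match infected plates; puromycin 10 μM positive, DMSO 0.5% negative; run in parallel with 48 h PbLuc assay at 37 °C, 5% CO2; viability by CellTiter-Glo luminescence, normalized to controls.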
For the compound `COc1ccc(CNC[C@H]2COCc3nc4cccnc4n32)cn1`, the cytotoxicity at 10 µM is -0.772%. For `COc1ccc(S(=O)(=O)N2CCC(Cn3ccnc3)CC2)cc1`, the cytotoxicity at 10 µM was -0.178%.

`CCCC(=O)NCC(Cc1cccc(F)c1)N1CCCC1=O` (stereo not drawn): the cytotoxicity at 10 µM was -2.91%. Regarding `COc1ccc(Cl)cc1NC(=O)N1CCc2nc(NC(C)=O)sc2C1`, the cytotoxicity at 10 µM amounted to 12.1%. For `CN(C)CCN1C[C@@H]2CN(C(=O)C3CC=CC3)C[C@@H]2C1=O` the value was -1.34%; for `CC(C)N(C)Cc1n[nH]c2c1CCN(C(=O)c1cc[nH]n1)C2`, -134%; for `CC(C)c1ccc(-n2nnc(C(=O)O)c2-c2ccccn2)cc1`, 9.18%. The value for `COc1ccc(-c2nnsc2C(=O)N2CCOCC2)cc1` was 3.03%; that for `COCCNC(=O)C[C@@H]1COC[C@H]2CN(C(=O)c3cnccn3)C[C@@H]12` was -12.2%; that for `Cc1nn(C)c2c(=O)n(Cc3ccc(C#N)cc3)nnc12` was 3.12%. For `O=C(c1nn[nH]c1Nc1cccc(Cl)c1)N1CCSCC1` the value was 20.3%; for `COCCNc1cc(C(=O)N2CCOCC2)nc(C)n1`, 0.598%; for `Cc1nc(NCCc2ccc(Cl)cc2)cc(C(=O)N2CCOCC2)n1`, -4.78%. Regarding `Cc1noc(C)c1-c1cccc(C2CCN(CC(=O)N(C)C)CC2)n1`, the cytotoxicity at 10 µM stood at 6.33%.

As for `CCOCCCNc1ncc(-c2cccc(F)c2)c(-c2nccn2C)n1`, the cytotoxicity at 10 µM worked out at 12.5%. For `Cc1nc(C)n(CC(=O)N2CCCC(c3nc(C)n4c(C)csc34)C2)n1` (stereo not drawn) the value was 2.08%. The value for `NCCCC(=O)NCC1(O)CCN(c2ccnc3cccnc23)C1` (stereo not drawn) was 1.58%.

For `NC1(CN2CCOCC2)CCCCC1`, the cytotoxicity at 10 µM came to 1.72%. As for `CC(=O)NCCNC(=O)c1nc(C2CC2)n(-c2ccccc2Cl)n1`, the cytotoxicity at 10 µM came to 9.74%. For `N#Cc1cn(C2CC2)c(=O)n(Cc2ncc(-c3cccs3)o2)c1=O`, the cytotoxicity at 10 µM came to 14.8%. Take `O=C1CN(Cc2occc2C(=O)NCCc2ccc(F)cc2)CCN1`: the cytotoxicity at 10 µM is -10.2%. The value for `COC(=O)COc1c(F)cc(Br)cc1C(C)=O` was 2.63%.

On to `CCCn1nc(C(=O)N(C)Cc2nnc3n2CCC3)ccc1=O`, for which the cytotoxicity at 10 µM turned out to be 1.77%. For `N#Cc1cccc(S(=O)(=O)NC2CCN(CC(F)(F)F)C2)c1` (stereo not drawn) the value was -1.03%; for `CC1CN(C)CCN1C(=O)c1cccn1Cc1ccncc1` (stereo not drawn), -5.53%. In the case of `CCOC(=O)C(C)NC(=O)CCSc1ccc(F)cc1` (stereo not drawn), the cytotoxicity at 10 µM is 9.13%.

On to `Cc1csc(CN(CC2CCCO2)C(=O)c2occc2C)n1` (stereo not drawn), for which the cytotoxicity at 10 µM stood at 0.489%.

For the compound `NC(=O)CN(CC(=O)NCc1cc(F)cc(F)c1)C1CCCC1`, the cytotoxicity at 10 µM was -8.58%. On to `Cc1nc(C(C)C)sc1C(=O)N(C)Cc1cnn(C)c1`, for which the cytotoxicity at 10 µM came to 6.45%. As for `CCc1nc(C2CCCN(C(=O)C3=NN(CC)C(=O)CC3)C2)no1` (stereo not drawn), the cytotoxicity at 10 µM is -9.28%. The value for `CC(Nc1cccc2c1OCCO2)C(=O)Nc1cccc(C#N)c1` (stereo not drawn) was 4.7%; that for `Cn1cc(CC2CC(=O)N(Cc3ccc(Cl)cc3)C2=O)cn1` (stereo not drawn) was -0.276%. For `CN(C1CCN(c2ccccn2)CC1)S(=O)(=O)c1ccc(F)cc1` the value was 11.2%. For `CN1CCN(CC(NCc2ccc(F)c(F)c2)c2ccccc2)CC1` (stereo not drawn) the value was -10%; for `C[S+]([O-])c1nncn1CC(=O)c1cccc(C(F)(F)F)c1` (stereo not drawn), -0.661%; for `NCC1(c2cccc(C(F)(F)F)c2)CCCCC1`, -8.66%. With `CCn1nc2c(cc1=O)CN(Cc1nc3ccccc3o1)CC2`, the cytotoxicity at 10 µM was -8.9%. The value for `N#Cc1ccc(F)c(CNC(=O)NC(CO)Cc2ccccc2)c1` (stereo not drawn) was 1.98%; that for `Cn1ccnc1CNC(=O)N(CCCO)C1CCc2ccccc21` (stereo not drawn) was -11.6%; that for `O=C(NCC(O)c1ccc(F)c(F)c1)c1ccccc1F` (stereo not drawn) was -3%. On to `O=C(CS(=O)(=O)Cc1ccccc1)NCc1ccccc1F`, for which the cytotoxicity at 10 µM was -17.6%. With `COc1ccc(CCC(=O)N(C)CCN2CCOCC2)cc1OC`, the cytotoxicity at 10 µM stood at 7.83%. The value for `CN(Cc1cnn(C)c1)C(=O)NC1CCCC1` was 7.43%; that for `Cc1nccc(CNC(=O)Nc2cc(C(F)(F)F)c[nH]c2=O)n1` was -1.16%.

As for `O=C(c1[nH]nc(C2CC2)c1Cl)N1CCN(C2CC2)CC1`, the cytotoxicity at 10 µM was -5.58%. The value for `CC(C)CC(=O)Nc1cc(C(=O)N(C)C(C)C)ccc1Cl` was -7.62%; that for `CC(c1cccnc1)N1CCN(CCc2ccccn2)CC1` (stereo not drawn) was -6.18%. The value for `CS(=O)(=O)N1CCC(OCCCc2ccccc2)C1` (stereo not drawn) was 8.13%. The value for `CCN(CCNCc1cccc(C#N)c1)C1CC1` was -11.3%; that for `COc1ccc(C(NCc2cccc(C#N)c2)C2CC2)cc1` (stereo not drawn) was 15.9%.

For `CN(C)C(=O)c1ccc(NCCNc2ccc3ccccc3n2)nc1`, the cytotoxicity at 10 µM was determined as 4.63%. For `Cc1ccc(C2CSCCN2C(=O)c2cnsn2)o1` (stereo not drawn) the value was 5.11%; for `c1nc(CSc2nnc(C3CC3)s2)cs1`, -5.54%; for `COc1ccc(CNc2nncs2)cc1F`, -4.23%. As for `CCN(C(=O)CCc1ccc2c(c1)OCO2)C1CC(=O)NC1=O` (stereo not drawn), the cytotoxicity at 10 µM is -3.88%. For `Cc1cc(CC(=O)NC2CCCN(c3ccccc3Cl)C2=O)n[nH]1` (stereo not drawn) the value was 3.55%; for `Cc1cc(NC(=O)C(C)N2CCN(c3ccccc3F)CC2)no1` (stereo not drawn), 2.83%; for `COc1cc2ccn(CCCO)c(=O)c2cc1F`, -7.91%. For `CC(NC(=O)N1CCC[C@H]1CO)c1noc(-c2ccccc2)n1` (stereo partly drawn) the value was -6.67%; for `CC(=O)N1CCN(C(=O)C2SCCc3sccc32)CC1` (stereo not drawn), -11.5%; for `CC(C)Oc1cccc(C(O)CNC(=O)CCc2ccncc2)c1` (stereo not drawn), -3.82%. The value for `Cc1ccc(C(=O)N2CCCC2c2nnc3n2CCCCC3)o1` (stereo not drawn) was -6.05%; that for `Cc1cc(C2CCCN2Cc2ccc(C(=O)Nc3nccs3)cc2)on1` (stereo not drawn) was -6.03%. As for `COCC(O)CNC(=O)c1cc(COc2ccc3c(c2)CCCC3)on1` (stereo not drawn), the cytotoxicity at 10 µM was -147%.

Regarding `CC(C)(C)C(=O)N1CCCC1c1ccc(C(=O)N2CCOCC2)s1` (stereo not drawn), the cytotoxicity at 10 µM was -145%. Regarding `CC[C@H](C)[C@@H](CO)NC(C)Cc1ccc(F)cc1` (stereo partly drawn), the cytotoxicity at 10 µM was -6.27%. For `CCc1nc(C)c([C@H]2CN(C)C[C@@H]2C(=O)Nc2ccccc2F)[nH]1` the value was 2.16%; for `CC(C)Oc1cc(N2CC[C@H](CO)[C@@H](O)C2)nc(N)n1`, 2.41%; for `Cc1nnsc1CN1CCCC1c1nc(-c2ccccc2)no1` (stereo not drawn), -45.8%.

On to `Cc1cccnc1CN(C)C(C(=O)O)c1ccc(-c2ccn[nH]2)cc1` (stereo not drawn), for which the cytotoxicity at 10 µM was 12.2%. For `Cc1ccn(-c2cncc(C(N)=O)c2)n1` the value was 0.0642%. For `Cc1ccccc1CN1CCN(C(=O)c2ccn(C(C)(C)C)c2)CC1` the value was -0.585%; for `CC(C)c1ncc(CN2C[C@@H](CN3CCCN(C)CC3)[C@@H](CO)C2)cn1`, -9.77%.

For `Cc1c(CN2CCCC(C(=O)c3ccccc3)C2)cc(C#N)n1C` (stereo not drawn), the cytotoxicity at 10 µM is -6.63%. For `Cc1nnnn1CCC(=O)N1CCC2(CCC(=O)N(CC3CC3)C2)CC1` the value was 4.17%; for `Cc1ccnc(CC(C)N(C)Cc2ccc3c(c2)OCCO3)c1` (stereo not drawn), -4.24%. The value for `COc1ccccc1N1CCN(C(=O)CCn2ccc(C)n2)CC1(C)C` was -8.64%.

As to `O=S(=O)(c1c(N2CCCCC2)ccc2nonc12)N1CCCCC1`, the cytotoxicity at 10 µM is -3.39%. In the case of `O=C(O)CCc1cc2n(n1)CCCN(C(=O)c1ccc3cc[nH]c3c1)C2`, the cytotoxicity at 10 µM was -13.3%. Consider `CSCC(=O)NS(=O)(=O)c1ccc2c(c1)OCCO2`, for which the cytotoxicity at 10 µM was -9.69%.

With `COc1ccccc1C(O)CNCc1c(C(C)C)nn(C)c1N(C)C` (stereo not drawn), the cytotoxicity at 10 µM was -7.31%.

Consider `CCOc1cc(C)nc(N2CCN(C(=O)CC)CC2)n1`, for which the cytotoxicity at 10 µM is -6.68%.

Consider `COCCCN(C)C1CCCN(Cc2noc(C)n2)C1` (stereo not drawn), for which the cytotoxicity at 10 µM is -8.06%.

With `Cc1cc(C)c(CNC(=O)N2CCN(c3ncccn3)CC2)c(=O)[nH]1`, the cytotoxicity at 10 µM was -6.28%. The value for `N#Cc1ccnc(N2CCN(C(=O)Cc3ccc4c(c3)CCO4)CC2)c1` was -4.1%; that for `Cc1ccc(CNC(=O)CN2CCCC(Cn3cncn3)C2)s1` (stereo not drawn) was -1.78%. The value for `O=C(CCCNc1ncccn1)N1CCCC(n2cccn2)C1` (stereo not drawn) was 7.34%; that for `CC(C)COCC(NC(=O)c1ccccn1)c1ccco1` (stereo not drawn) was -7.52%; that for `Cc1cnn(CC2CCCN2CC(=O)Nc2nc(C)cs2)c1` (stereo not drawn) was -6.26%. The value for `Cn1nc(CN2CCOCC2)c2c1CN(Cc1ccsc1)C2` was -145%. As to `CN1CCN(C)C(c2nnc3ccc(C(=O)N4CCOCC4)cn23)C1` (stereo not drawn), the cytotoxicity at 10 µM was -130%. The value for `Cc1nc(N(C)C)nc2c1COCC21CCN(CC2CC2)C1` (stereo not drawn) was -8.94%; that for `O=C(c1cnccn1)N1CCCC2(CCN(Cc3ccc(F)cc3)C2)C1` (stereo not drawn) was -153%; that for `Cn1cc(CN2CCOC3(CCCN(C(=O)c4ccco4)C3)C2)cn1` (stereo not drawn) was -23.9%. The value for `Cn1cc(C[C@H]2[C@H](N3CCOCC3)CCN2c2ncc(F)cn2)cn1` was 7.23%; that for `CN(C)C(=O)CN1CCCC12CCCN(c1ncc(F)cn1)C2` (stereo not drawn) was -2.51%; that for `Cc1nc(N2CCCC2)nc2c1CCN(Cc1ccoc1)CC2` was -134%. The value for `Cc1nc(CN2C(=O)COC3(CCN(C)CC3)C2C)cs1` (stereo not drawn) was -128%.
